Laboratory results from ChEMBL document CHEMBL1124712, “Pre- and postsynaptic dopaminergic activities of indolizidine and quinolizidine derivatives of 3-(3-hydroxyphenyl)-N-(n-propyl)piperidine (3-PPP). Further developments of a dopamine receptor model” (J Med Chem, 1990).
Calls of active or inactive are those of the source. The calls are words filed in the database; no cut-off is given here.

Legend:
[1] = test system: Rattus norvegicus; assay: DOPA accumulation in normal rat cortex at 213 umol/kg expressed as percent of control; Inactive; type: functional, organism-based
[2] = test system: Rattus norvegicus; assay: DOPA accumulation in reserpine-pretreated rat cortex after subcutaneous administration; Inactive; type: functional, organism-based
[3] = test system: Rattus norvegicus; assay: DOPA accumulation in normal rat limbic region at 213 umol/kg expressed as percent of control; type: functional, Limbic system
[4] = test system: Rattus norvegicus; assay: Locomotor activity in reserpine-pretreated ratat the dose of 213 umol/kg; Accumulation counts/30 min; type: functional
[5] = test system: Rattus norvegicus; assay: DOPA accumulation in reserpine-pretreated rat striatal region after subcutaneous administration; type: functional; conditions: sc
[6] = test system: Rattus norvegicus; assay: Locomotor activity in normal rat at 0.8 umol/kg expressed as percent of control; type: functional
[7] = test system: Rattus norvegicus; assay: DOPA accumulation in normal rat striatal region at 27 umol/kg expressed as percent of control; type: functional
[8] = test system: Rattus norvegicus; assay: DOPA accumulation in reserpine-pretreated rat limbic region after subcutaneous administration; type: functional; conditions: Limbic system, sc
[9] = test system: Rattus norvegicus; assay: Locomotor activity in normal rat at 213 umol/kg expressed as percent of control; type: functional
[10] = test system: Rattus norvegicus; assay: DOPA accumulation in normal rat cortex at 27 umol/kg expressed as percent of control; Inactive; type: functional, organism-based
[11] = test system: Rattus norvegicus; assay: DOPA accumulation in normal rat striatal region at 50 umol/kg expressed as percent of control; type: functional
[12] = test system: Rattus norvegicus; assay: Locomotor activity in reserpine-pretreated rat at the dose of 50 umol/kg; Accumulation counts/30 min; type: functional
[13] = test system: Rattus norvegicus; assay: DOPA accumulation in normal rat cortex at 50 umol/kg expressed as percent of control; Inactive; type: functional, organism-based
[14] = test system: Rattus norvegicus; assay: Locomotor activity in normal rat at 3.1 umol/kg expressed as percent of control; type: functional
Outline: (§1)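 Untreated rats were given the test drug sc. Locomotor activity was recorded with motility meters and expressed as percent of controls, with significance by Student's t test (p < 0.05).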

[15] = biological target: T1, D(2) dopamine receptor (Rattus norvegicus, UniProt P61169); assay: In vitro inhibition of [3H]N-0437 binding to Dopamine receptor D2 in rat striatal membranes; type: cell membranes, Membrane
T1 sequence (P61169 whole entry): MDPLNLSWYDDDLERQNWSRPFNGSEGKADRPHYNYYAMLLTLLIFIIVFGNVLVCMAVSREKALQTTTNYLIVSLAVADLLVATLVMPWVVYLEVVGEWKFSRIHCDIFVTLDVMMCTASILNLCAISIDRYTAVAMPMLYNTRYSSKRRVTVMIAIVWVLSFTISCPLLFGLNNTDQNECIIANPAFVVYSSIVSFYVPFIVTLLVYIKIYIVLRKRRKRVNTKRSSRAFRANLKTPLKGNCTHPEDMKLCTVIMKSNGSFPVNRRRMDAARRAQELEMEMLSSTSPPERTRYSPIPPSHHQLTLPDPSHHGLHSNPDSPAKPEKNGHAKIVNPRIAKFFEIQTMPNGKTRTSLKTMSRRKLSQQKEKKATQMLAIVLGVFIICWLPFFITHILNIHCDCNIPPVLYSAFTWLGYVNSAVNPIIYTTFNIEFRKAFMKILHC

[16] = test system: Rattus norvegicus; assay: DOPA accumulation in normal rat limbic region at 50 umol/kg expressed as percent of control; type: functional, Limbic system
[17] = test system: Rattus norvegicus; assay: Locomotor activity in normal rat at 50 umol/kg expressed as percent of control; type: functional; outline: as §1
[18] = biological target: T1, D(2) dopamine receptor; assay: In vitro inhibition of [3H]spiperone binding to Dopamine receptor D2 in rat striatal membranes; type: cell membranes, Membrane
[19] = test system: Rattus norvegicus; assay: DOPA accumulation in normal rat striatal region at 50 umol/kg expressed as percent of control; Inactive; type: functional, organism-based
[20] = test system: Rattus norvegicus; assay: DOPA accumulation in reserpine-pretreated rat limbic region after subcutaneous administration of 50 umol/kg; Range is 0.44-3.5; type: functional; conditions: Limbic system, sc
[21] = test system: Rattus norvegicus; assay: DOPA accumulation in reserpine-pretreated rat cortex after subcutaneous administration of 50 umol/kg; Inactive; type: functional, organism-based
[22] = test system: Rattus norvegicus; assay: DOPA accumulation in normal rat cortex at 50 umol/kg expressed as percent of control; type: functional
[23] = test system: Rattus norvegicus; assay: DOPA accumulation in normal rat limbic region at 50 umol/kg expressed as percent of control; Inactive; type: functional, organism-based; conditions: Limbic system
[24] = test system: Rattus norvegicus; assay: Locomotor activity in reserpine-pretreated rat at the dose of 100 umol/kg; Accumulation counts/30 min; type: functional
[25] = test system: Rattus norvegicus; assay: DOPA accumulation in normal rat striatal region at 100 umol/kg expressed as percent of control; type: functional
[26] = test system: Rattus norvegicus; assay: Locomotor activity in normal rat at 100 umol/kg expressed as percent of control; type: functional; outline: as §1
[27] = test system: Rattus norvegicus; assay: DOPA accumulation in normal rat cortex at 100 umol/kg expressed as percent of control; type: functional
[28] = test system: Rattus norvegicus; assay: DOPA accumulation in normal rat limbic region at 100 umol/kg expressed as percent of control; type: functional, Limbic system
[29] = test system: Rattus norvegicus; assay: Locomotor activity in normal rat at 12.5 umol/kg expressed as percent of control; type: functional; outline: as §1
[30] = test system: Rattus norvegicus; assay: DOPA accumulation in normal rat striatal region at of 50 umol/kg expressed as percent of control; type: functional
[31] = test system: Rattus norvegicus; assay: DOPA accumulation in reserpine-pretreated rat striatal region after subcutaneous administration of 50 umol/kg; Range is 1.7-4; type: functional; conditions: sc
[32] = test system: Rattus norvegicus; assay: DOPA accumulation in reserpine-pretreated rat limbic region after subcutaneous administration of 50 umol/kg; Range is 1.1-6.5; type: functional; conditions: Limbic system, sc
[33] = test system: Rattus norvegicus; assay: DOPA accumulation in normal rat cortex at of 50 umol/kg expressed as percent of control; type: functional
[34] = test system: Rattus norvegicus; assay: Locomotor activity in reserpine-pretreated ratat the dose of 50 umol/kg; Accumulation counts/30 min; type: functional
[35] = test system: Rattus norvegicus; assay: DOPA accumulation in normal rat striatal region at 12.5 umol/kg expressed as percent of control; type: functional
[36] = test system: Rattus norvegicus; assay: DOPA accumulation in reserpine-pretreated rat striatal region after subcutaneous administration of 50 umol/kg; Inactive; type: functional, organism-based
[37] = test system: Rattus norvegicus; assay: Locomotor activity in normal rat at 25 umol/kg expressed as percent of control; type: functional; outline: as §1
[38] = test system: Rattus norvegicus; assay: DOPA accumulation in normal rat limbic region at 12.5 umol/kg expressed as percent of control; type: functional, Limbic system
[39] = test system: Rattus norvegicus; assay: DOPA accumulation in normal rat cortex at 12.5 umol/kg expressed as percent of control; Inactive; type: functional, organism-based
[40] = test system: Rattus norvegicus; assay: DOPA accumulation in reserpine-pretreated rat limbic region after subcutaneous administration of 50 umol/kg; Inactive; type: functional, organism-based; conditions: Limbic system
[41] = test system: Rattus norvegicus; assay: DOPA accumulation in normal rat striatal region at 0.8 umol/kg expressed as percent of control; type: functional
[42] = test system: Rattus norvegicus; assay: Locomotor activity in reserpine-pretreated ratat the dose of 13 umol/kg; Accumulation counts/30 min; type: functional
[43] = test system: Rattus norvegicus; assay: DOPA accumulation in normal rat limbic region at 27 umol/kg expressed as percent of control; type: functional, Limbic system
[44] = test system: Rattus norvegicus; assay: Locomotor activity in normal rat at 1.6 umol/kg expressed as percent of control; type: functional
[45] = test system: Rattus norvegicus; assay: DOPA accumulation in normal rat limbic region at 0.8 umol/kg expressed as percent of control; type: functional, Limbic system
[46] = test system: Rattus norvegicus; assay: DOPA accumulation in normal rat cortex at 0.8 umol/kg expressed as percent of control; Inactive; type: functional, organism-based

CCCN1CCC[C@@H](c2cccc(O)c2)C1 [PRECLAMOL]
Control [1]: inactive | ED50 [2]: inactive | Control [3]: 95% | Locomotor activity [4]: 12 | ED50 [5]: 1.7 µmol/kg | Control [6]: 74% | Control [7]: 147% | ED50 [8]: 0.8 µmol/kg | Control [9]: 40% | Control [10]: inactive

Oc1cccc([C@@H]2CCCN3CCCC23)c1 (some centres not stated)
Control [11]: 245% | Locomotor activity [12]: 21 | Control [13]: inactive | Control [14]: 135% | IC50 [15]: 0.17 µM | Control [16]: 153% | Control [17]: 72% | IC50 [18]: 6.5 µM

Oc1cccc(C2CCCN3CCCC23)c1 (racemic)
Control [19]: inactive | Locomotor activity [12]: 13 | ED50 [20]: 0.44 µmol/kg | ED50 [21]: inactive | IC50 [15]: 0.075 µM | Control [22]: 57% | Control [17]: 48% | Control [23]: inactive | IC50 [18]: 3.8 µM

CCCN(CCc1ccsc1)C1CCc2c(O)cccc2C1 (configuration not stated)
IC50 [15]: 0.00062 µM | IC50 [18]: 0.0088 µM

O=C(O)C(=O)O.Oc1cccc(C2CCC3CCCCN3C2)c1 (configuration not stated)
Locomotor activity [24]: 262 | Control [25]: 56% | Control [26]: 220% | Control [27]: 62% | Control [28]: 69% | IC50 [15]: 7.9 µM | IC50 [18]: 40 µM

Oc1cccc([C@H]2CCCN3CCCC23)c1 (some centres not stated)
Control [29]: 42% | Locomotor activity [12]: 25 | Control [30]: 46% | ED50 [31]: 1.7 µmol/kg | ED50 [32]: 1.1 µmol/kg | IC50 [15]: 0.045 µM | Control [16]: 46% | Control [17]: 83% | IC50 [18]: 4.9 µM | Control [33]: 37%

Oc1cccc(C2CCCN3CCCCC23)c1 (configuration not stated)
Control [25]: 54% | Control [26]: 142% | Control [27]: 48% | Control [28]: 61% | IC50 [15]: 0.58 µM | Locomotor activity [34]: 14 | IC50 [18]: 13 µM

Oc1cccc(C2=CCCN3CCCCC23)c1 (configuration not stated)
Control [35]: 200% | ED50 [36]: inactive | Control [37]: 51% | Control [29]: 45% | Control [38]: 165% | Control [39]: inactive | ED50 [21]: inactive | Control [14]: 82% | IC50 [15]: 0.32 µM | ED50 [40]: inactive | Locomotor activity [34]: 8 | IC50 [18]: 5.3 µM

CCCN1CCC[C@H](c2cccc(O)c2)C1
Control [41]: 81% | Locomotor activity [42]: 78 | Control [43]: 40% | ED50 [2]: inactive | Control [44]: 75% | ED50 [5]: 1.3 µmol/kg | Control [45]: 86% | Control [46]: inactive | Control [7]: 45% | ED50 [8]: 1 µmol/kg | Control [9]: 230% | Control [10]: inactive
